Shown are actives, neighbours in structure and some others; about 1.8% of the full set was active somewhere.
NOD2 RIPK2 PPI – inhibitors of human NOD2-RIPK2 interaction. O43353. CHO BLA complementation NOD2-RIPK2, CCF4 ratio. inhibition, % at 4.98 µM. actives 0.38% (n = 360,000). AID 624267; in the data active = inhibition above about 21%;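 also: 0% = vehicle only and 100% = reference blocker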
Target sequence (O43353 whole entry, looked up): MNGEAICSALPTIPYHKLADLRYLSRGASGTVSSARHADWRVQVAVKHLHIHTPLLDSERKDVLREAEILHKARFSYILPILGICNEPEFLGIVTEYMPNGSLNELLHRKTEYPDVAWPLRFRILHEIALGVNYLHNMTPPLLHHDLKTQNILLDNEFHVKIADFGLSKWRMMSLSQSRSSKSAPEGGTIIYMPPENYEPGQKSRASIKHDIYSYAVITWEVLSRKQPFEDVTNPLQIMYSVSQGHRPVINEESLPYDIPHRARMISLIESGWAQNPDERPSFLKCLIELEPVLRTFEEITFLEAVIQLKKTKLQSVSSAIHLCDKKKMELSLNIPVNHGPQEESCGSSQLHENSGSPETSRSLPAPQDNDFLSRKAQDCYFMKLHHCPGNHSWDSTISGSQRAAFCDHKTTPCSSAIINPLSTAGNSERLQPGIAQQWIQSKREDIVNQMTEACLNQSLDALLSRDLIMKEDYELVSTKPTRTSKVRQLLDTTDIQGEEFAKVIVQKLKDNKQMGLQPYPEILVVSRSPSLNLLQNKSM
MC4R antag cAMP – blocks human MC4R cAMP signaling; MC4R-expressing cells, MTII-stimulated cAMP, LANCE TR-FRET; inhibition, % at 6.5 µM; actives 0.48% (n = 360,000); AID 540295;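 active = inhibition above its plate's cutoff, the mean of tested wells on that plate plus 3 SD, cut at about 29% in these data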;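 also: 0% = Melanotan II alone and 100% = Melanotan II plus saturating MCL0020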
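System – human MC4R-expressing U2OS cells · Also added – Melanotan II · Dosing – one concentration, 6.5 µM nominal · Timing – 30-min compound, 1-h challenge, 1-h detection, room temperature · Measured by – Eu-cAMP/anti-cAMP TR-FRET, emission 671 nm · Replicates – singlicate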
TLR4 MyD88 comp – inhibitors of human TLR4-MyD88 binding; actives 0.18% (n = 200,000); inhibition, % at 8.4 µM; HeLa CL3-4 TLR4/MyD88 BLA complementation, FRET ratio; AID 861; O00206+Q99836; in the data active = inhibition above about 25%;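 also: 0% = vehicle and 100% = reference inhibitor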
MC4R ag barr – activates human MC4R beta-arrestin recruitment; P32245; U2OS MC4R beta-arrestin complementation, luminescence; percent of melanotan II response, DMSO zero; activation, % at 8.9 µM; actives 0.98% (n = 360,000); AID 540308;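 active = activation above a per-plate cutoff, the mean activation of sample wells on that plate plus 3 SD, cut at about 8% in these data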
TLR9-MyD88 inh – inhibitors of human TLR9-MyD88 binding | inhibition, % at 4.98 µM | CHO BLA complementation TLR9-MyD88, CCF4 FRET ratio | AID 504734 | actives 0.21% (n = 340,000);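 active = inhibition above the mean over all tested compounds plus 3 SD, cut at about 21% in these data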;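 also: 0% = DMSO only wells and 100% = clavulanate BLA inhibitor control wells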
NOD2-RIPK2 conf – NOD2-RIPK2 interaction inhibition confirmed | shares compounds with NOD2 RIPK2 PPI | CHO cells, NOD2-RIPK2 BLA complementation, CCF4 FRET | inhibition, % at 4.98 µM | actives 70% (n = 1,200) | AID 624370;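 active = mean inhibition across replicates above a set limit taken from the earlier primary screen, cut at about 21% in these data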;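 also: 0% = DMSO-only wells and the high end = clavulanate BLA-blocked wells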
BLA counter – counter-screen for NOD2-RIPK2 interaction inhibitors: BLA reporter. shares compounds with NOD2 RIPK2 PPI. CHO BLA reporter, CCF4 FRET ratio, counterscreen. inhibition, % at 4.98 µM. actives 57% (n = 1,200);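 active = mean inhibition above the low-control mean inhibition plus three low-control SD, cut at about 11% in these data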;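 also: 0% = DMSO only wells and 100% = clavulanate high control wells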
The depositor's hits bear a star; . = not tested or not shown; ! = a repeat was not active.

SMILES	NOD2 RIPK2 PPI	MC4R antag cAMP	TLR4 MyD88 comp	MC4R ag barr	TLR9-MyD88 inh	NOD2-RIPK2 conf	BLA counter
O=[N+]([O-])c1ccc2nc(NN=Cc3ccc(O)cc3)sc2c1	23.4*	9.7	.	-3.9	8.2	24.6*	31.9*
O=C(NCc1ccccc1)C(CCc1ccccc1)n1c(=O)c(-c2cc3ccccc3[nH]2)nc2ccccc21 (centres undefined)	50.1*	.	.	.	.	46.4*	68.8*
COCC(=O)Nc1nc2n(n1)C(c1ccccc1)CC(c1ccc(OC)cc1)N2 (centres undefined)	28.0*	-3.6	-2.1	-1.8	13.2	25.8*	25.8*
CSc1ccccc1-c1nnc(-c2ccc(Cl)cc2Cl)o1	-6.5	5.3	-1.7	-1.3	-2.8	.	.
O=S1(=O)CCN(Cc2ccncc2)CC1	-5.9	4.7	.	2.1	-9.6	.	.
CCC(CC)C1C(C#N)=C(N)Oc2n[nH]c(C)c21 (centres undefined)	4.5	2.2	-2.0	1.5	-7.1	.	.
CCCCNc1c(-c2ccc(-c3cccc(Cl)c3)cc2)nc2ccccn12	22.4*!	22.6	.	0.0	12.5	15.8	15.7*
CCC(=O)N1CCN(c2nc(CC)nc3sc4c(c23)CCCC4)CC1	-10.8	18.3	.	0.5	-2.6	.	.
COc1cc(/C=C/C(=O)Nc2ccc(S(=O)(=O)Nc3onc(C)c3C)cc2)cc(OC)c1OC	-5.5	12.0	.	0.4	-0.4	.	.
CCCCNC(=S)Nc1ccc(-c2nc3ccc(C)cc3s2)cc1	23.0*	2.6	-6.2	0.6	-9.1	-0.7	-2.8
C/C(=N/Nc1ccccc1[N+](=O)[O-])c1ccc([N+](=O)[O-])cc1	-3.8	-2.8	.	-1.2	8.0	.	.
COc1ccc(-n2c(CN3CCN(Cc4ccccc4)CC3)nc3ccc([N+](=O)[O-])cc3c2=O)c(OC)c1	-8.6	16.5	-3.6	0.4	6.9	.	.
O=C1OCCN1C(=O)[C@H]1[C@H](c2ccc(F)cc2)C(c2cccc(Cl)c2)=NN1c1ccccc1	28.1*	20.2	.	1.9	-5.1	16.9	44.2*
COc1ccc(CCNC(=O)C2(C)CCC(=O)N2Cc2ccc3c(c2)OCO3)cc1OC (centres undefined)	-3.6	7.1	0.0	0.6	-1.1	.	.
COc1ccc(C(=O)/C=C/c2cn(CC(O)CN3CCOCC3)c3ccccc23)cc1 (centres undefined)	18.6	4.9	-0.2	-2.0	10.5	.	.
O=c1c(-c2cc3ccccc3[nH]2)nc2ccccc2n1C(CCc1ccccc1)c1nc2ccccc2[nH]1 (centres undefined)	38.4*	.	.	.	.	36.0*	61.9*
Cc1ccc(NC(=O)c2ccc(Cl)cc2[N+](=O)[O-])nc1	-1.9	-17.3	2.2	-2.6	-1.1	.	.
CS(=O)(=O)c1ccc(C(=O)OCC(=O)N2CCN(CCC3CCCCC3)CC2)cc1[N+](=O)[O-]	55.0*	14.8	.	-2.9	.	57.6*	8.6
COc1ccc([N+](=O)[O-])c(S(=O)(=O)c2ccc(Cl)cc2)n1	21.5*	14.7	.	-2.7	-3.3	47.9*	-11.3
COc1ccc(OC)c(NC(=O)C(C)N2c3cccc4cccc(c34)S2(=O)=O)c1 (centres undefined)	-5.7	3.0	.	2.2	-11.3	.	.
CCOC(=O)Nc1ccc2c3c(cccc13)-c1ccccc1-2	33.7*	-2.7	.	-0.8	16.0	31.4*	47.2*
O=C(NCc1ccco1)C(=O)c1c[nH]c2ccccc12	31.6*	4.7	8.3	1.9	1.2	-1.8	-3.8
O=C(NCc1ccccc1)C(CCc1ccccc1)n1c(=O)c(-c2ccccc2)nc2ccccc21 (centres undefined)	28.9*	.	.	.	.	6.3	1.1
O=C1OCCN1C(=O)[C@H]1[C@H](c2ccc(F)cc2)C(c2cccc(Cl)c2)=NN1c1ccc(Br)cc1	26.2*	16.8	.	-2.3	-12.8	14.7	48.1*
COC(=O)CN1C(=S)N(c2ccc(OC)cc2)C(=O)/C1=C/c1cccs1	7.9	-1.9	-1.0	0.8	0.0	.	.
SMILES	NOD2 RIPK2 PPI	MC4R antag cAMP	TLR4 MyD88 comp	MC4R ag barr	TLR9-MyD88 inh	NOD2-RIPK2 conf	BLA counter
O=C(NC1CCCCC1)C(c1ccccc1)n1c(=O)c(-c2cc3ccccc3[nH]2)nc2ccccc21 (centres undefined)	43.5*	.	.	.	.	40.0*	66.0*
Cc1onc(-c2ccccc2)c1C(=O)Nc1nnc(COc2ccc(Cl)cc2)s1	35.6*	9.4	-5.9	1.7	-1.2	3.0	1.9
COc1ccc2c(c1)C(=O)C(=O)N2CC1COc2ccccc2O1 (centres undefined)	12.0	-23.6	.	-2.3	-0.1	.	.
C/C(=N\Nc1ncc(Br)cn1)c1cccc([N+](=O)[O-])c1	-8.7	3.0	.	-0.6	3.7	.	.
CCOC(=O)[C@]12CCC=C1N(CCC1=CCCCC1)C(=O)[C@H](CC(=O)NCc1ccc(OC)c(OC)c1)C2	-12.0	.	.	.	.	.	.
O=[N+]([O-])c1ccc(N/N=C/c2cccc(O)c2)cc1	21.5*	-0.6	.	-2.2	6.8	24.1*	32.4*
Cc1ccc(C(=O)/C=C/c2cn(CC(O)CN3CCOCC3)c3ccccc23)cc1 (centres undefined)	22.8*	3.5	5.4	-0.9	19.1	36.2*	35.4*
CCCN1C2CCCC1CC(NC(=O)c1ccc(OC)cc1)C2 (centres undefined)	1.5	-0.3	.	-1.3	3.8	.	.
c1ccc(OCc2nnc3sc(-c4cccs4)nn23)cc1	-3.0	-5.1	7.1	-0.3	0.2	.	.
COc1cc(C(=O)C(=O)N2CCN(c3ccccc3)CC2)cc(OC)c1OC	5.5	.	.	.	.	.	.
COc1ccccc1Oc1ccc(Oc2ccccc2OC)cc1	-4.4	11.8	5.4	-1.4	-11.2	.	.
Cc1cc(F)ccc1-c1cc(C(=O)NC(C)C)[nH]n1	4.6	-0.9	.	3.7	.	.	.
O=C(Nc1cccc(N2C(=O)C=CC2=O)c1)c1cccs1	21.5*	6.3	.	-5.4	29.6*	73.5*	11.8*
CCCn1c(C)cc(C(=O)COC(=O)c2ccc[nH]c2=O)c1C	-6.4	7.3	-7.1	-1.8	10.1	.	.
COc1ccc(-n2nc(C#N)c(Cl)cc2=O)cc1	49.0*	-24.7	17.3	-3.2	.	56.0*	8.0
O=C1C(=O)c2cccnc2-c2ncccc21	40.8*	.	.	.	.	2.9	3.8
O=C(NCc1ccccc1)C(c1cccc2ccccc12)n1c(=O)c(-c2cc3ccccc3[nH]2)nc2ccccc21 (centres undefined)	43.1*	.	.	.	.	40.8*	65.8*
Cc1cccc(C)c1N1C(=O)c2cccc([N+](=O)[O-])c2C1=O	3.3	-1.4	-15.5	-1.7	0.1	.	.
